Reference: ChEMBL document CHEMBL1795332, “Renin inhibitors for the treatment of hypertension: design and optimization of a novel series of pyridone-substituted piperidines” (Bioorg Med Chem Lett, 2011)
pIC50, pKi: −log10 of the molar value.

Key:
Rattus norvegicus [1] = experiment: Cardiotoxicity in cardiac electrophysiology rat model assessed as prolongation of PR intervals at 10 mg/kg, iv after 0.5 hrs relative to baseline; type: toxicity, organism-based, Heart; set-up: dose 10 mg/kg, route intravenous; details: in vivo
How it was run: (§1)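 Rat electrophysiology model dosed at 10 mpk over 0.5 h. PR and QRS prolongation expressed as percentage change from baseline; plasma concentration (µM) recorded.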

[2] = Plasma concentration in cardiac electrophysiology rat model at 10 mg/kg, iv after 0.5 hrs; type: ADME, organism-based; set-up: dose 10 mg/kg, route intravenous; how it was run: as §1
[3] = target: Sodium channel protein type 5 subunit alpha (Homo sapiens, UniProt Q14524); experiment: Inhibition of human Nav1.5
[4] = target: Voltage-dependent L-type calcium channel subunit alpha-1C (Homo sapiens, UniProt Q13936); experiment: Inhibition of human Cav1.2
Voltage-dependent L-type calcium channel subunit alpha-1C, sequence (Q13936 whole entry): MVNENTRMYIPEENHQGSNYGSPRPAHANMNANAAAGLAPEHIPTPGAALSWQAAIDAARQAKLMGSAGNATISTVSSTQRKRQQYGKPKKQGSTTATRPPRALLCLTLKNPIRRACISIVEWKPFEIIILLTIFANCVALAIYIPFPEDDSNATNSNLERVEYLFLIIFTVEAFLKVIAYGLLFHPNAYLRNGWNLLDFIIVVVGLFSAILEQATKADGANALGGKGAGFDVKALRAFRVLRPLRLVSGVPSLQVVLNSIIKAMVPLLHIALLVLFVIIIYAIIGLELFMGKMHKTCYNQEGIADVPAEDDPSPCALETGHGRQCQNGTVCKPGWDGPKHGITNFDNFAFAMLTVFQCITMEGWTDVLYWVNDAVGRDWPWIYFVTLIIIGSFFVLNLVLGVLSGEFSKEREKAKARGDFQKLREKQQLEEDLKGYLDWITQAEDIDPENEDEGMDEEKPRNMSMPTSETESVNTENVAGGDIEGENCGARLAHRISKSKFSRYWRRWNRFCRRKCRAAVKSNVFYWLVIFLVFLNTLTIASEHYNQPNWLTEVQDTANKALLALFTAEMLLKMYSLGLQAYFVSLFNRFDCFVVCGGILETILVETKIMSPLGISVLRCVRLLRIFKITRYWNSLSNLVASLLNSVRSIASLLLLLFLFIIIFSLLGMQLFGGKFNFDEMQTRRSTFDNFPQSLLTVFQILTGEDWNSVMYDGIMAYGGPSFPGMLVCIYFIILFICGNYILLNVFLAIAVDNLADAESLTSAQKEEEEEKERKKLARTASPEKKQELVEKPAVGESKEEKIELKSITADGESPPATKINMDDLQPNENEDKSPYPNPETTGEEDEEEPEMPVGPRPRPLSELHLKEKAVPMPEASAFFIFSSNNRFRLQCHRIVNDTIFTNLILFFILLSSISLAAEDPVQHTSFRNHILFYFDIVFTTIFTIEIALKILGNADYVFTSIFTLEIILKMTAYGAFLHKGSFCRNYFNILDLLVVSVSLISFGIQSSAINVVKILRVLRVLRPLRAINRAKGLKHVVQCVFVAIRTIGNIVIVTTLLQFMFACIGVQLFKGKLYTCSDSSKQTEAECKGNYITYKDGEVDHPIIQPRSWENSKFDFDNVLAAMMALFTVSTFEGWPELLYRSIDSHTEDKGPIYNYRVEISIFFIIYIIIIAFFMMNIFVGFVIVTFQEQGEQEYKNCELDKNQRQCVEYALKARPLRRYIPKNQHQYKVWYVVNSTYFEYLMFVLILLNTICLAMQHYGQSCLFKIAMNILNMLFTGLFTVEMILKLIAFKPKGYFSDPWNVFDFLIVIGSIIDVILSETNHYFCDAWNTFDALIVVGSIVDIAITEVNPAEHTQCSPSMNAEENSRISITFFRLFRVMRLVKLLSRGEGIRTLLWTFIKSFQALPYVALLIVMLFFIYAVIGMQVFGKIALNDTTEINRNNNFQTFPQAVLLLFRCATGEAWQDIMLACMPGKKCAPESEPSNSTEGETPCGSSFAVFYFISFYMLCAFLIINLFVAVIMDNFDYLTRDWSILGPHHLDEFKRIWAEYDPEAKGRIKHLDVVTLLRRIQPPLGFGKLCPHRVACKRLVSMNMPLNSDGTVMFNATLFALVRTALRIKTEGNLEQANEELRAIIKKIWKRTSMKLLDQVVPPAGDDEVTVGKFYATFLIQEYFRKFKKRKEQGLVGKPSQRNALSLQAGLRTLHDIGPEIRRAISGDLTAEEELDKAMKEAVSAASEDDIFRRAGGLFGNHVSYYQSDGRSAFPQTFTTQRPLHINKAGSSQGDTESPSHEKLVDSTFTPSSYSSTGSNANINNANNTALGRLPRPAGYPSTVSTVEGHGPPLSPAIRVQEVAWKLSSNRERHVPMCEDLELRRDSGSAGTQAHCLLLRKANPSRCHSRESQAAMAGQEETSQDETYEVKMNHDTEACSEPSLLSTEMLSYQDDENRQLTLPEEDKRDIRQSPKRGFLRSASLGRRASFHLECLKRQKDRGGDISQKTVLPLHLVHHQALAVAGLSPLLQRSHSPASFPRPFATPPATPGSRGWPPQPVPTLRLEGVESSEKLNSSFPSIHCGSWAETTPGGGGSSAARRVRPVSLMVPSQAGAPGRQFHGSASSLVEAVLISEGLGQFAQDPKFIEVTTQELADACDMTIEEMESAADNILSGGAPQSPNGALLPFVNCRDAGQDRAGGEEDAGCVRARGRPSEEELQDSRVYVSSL

Canis familiaris [5] = experiment: Cardiotoxicity in anesthetized, vagotomized and ventilated Mongrel dog assessed as prolongation of QRS intervals at 10 mg/kg, iv after 1.5 hrs relative to baseline; type: toxicity, organism-based, Canis lupus familiaris; set-up: dose 10 mg/kg, route intravenous; details: in vivo
How it was run: (§2)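 Anesthetized, vagotomized, ventilated mongrel dogs received an iv infusion of 10 mpk over 1.5 h. QTc, PR and QRS intervals were recorded as percentage change from baseline, and plasma concentration (µM) was measured.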

[6] = Plasma concentration in anesthetized, vagotomized and ventilated Mongrel dog at 10 mg/kg, iv after 1.5 hrs; type: ADME, organism-based, Canis lupus familiaris; set-up: dose 10 mg/kg, route intravenous; how it was run: as §2
Rattus norvegicus [7] = experiment: Cardiotoxicity in cardiac electrophysiology rat model assessed as prolongation of QRS intervals at 10 mg/kg, iv after 0.5 hrs relative to baseline; type: toxicity, organism-based, Heart; set-up: dose 10 mg/kg, route intravenous; details: in vivo; how it was run: as §1
Canis familiaris [8] = experiment: Cardiotoxicity in anesthetized, vagotomized and ventilated Mongrel dog assessed as prolongation of PR intervals at 10 mg/kg, iv after 1.5 hrs relative to baseline; type: toxicity, organism-based, Canis lupus familiaris; set-up: dose 10 mg/kg, route intravenous; details: in vivo; how it was run: as §2
Renin [9] = target: T1, Renin (Homo sapiens, UniProt P00797); experiment: Inhibition of human recombinant renin using Q-FRET substrate after 3 hrs by fluorescence assay
T1 sequence (P00797 whole entry): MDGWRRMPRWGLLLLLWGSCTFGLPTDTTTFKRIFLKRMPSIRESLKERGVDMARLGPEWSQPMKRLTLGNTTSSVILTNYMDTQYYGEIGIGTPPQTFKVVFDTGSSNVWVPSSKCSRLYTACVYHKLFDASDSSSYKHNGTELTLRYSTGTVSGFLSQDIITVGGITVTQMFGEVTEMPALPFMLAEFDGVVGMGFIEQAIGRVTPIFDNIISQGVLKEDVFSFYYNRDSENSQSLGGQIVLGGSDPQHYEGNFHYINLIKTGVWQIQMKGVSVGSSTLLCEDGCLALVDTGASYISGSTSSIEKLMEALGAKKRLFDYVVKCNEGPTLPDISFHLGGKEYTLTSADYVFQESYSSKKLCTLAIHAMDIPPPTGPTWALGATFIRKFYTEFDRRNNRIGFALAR

Renin [10] = target: T1, Renin; experiment: Inhibition of renin in human plasma using Q-FRET substrate pretreated for 10 mins before substrate addition measured after 1 hr
Canis familiaris [11] = experiment: Cardiotoxicity in anesthetized, vagotomized and ventilated Mongrel dog assessed as prolongation of QTc intervals at 10 mg/kg, iv after 1.5 hrs relative to baseline; type: toxicity, organism-based, Canis lupus familiaris; set-up: dose 10 mg/kg, route intravenous; details: in vivo; how it was run: as §2
CYP3A4 [12] = target: T2, CYP3A4 (Homo sapiens, UniProt P08684); experiment: Time dependent inhibition of CYP3A4 assessed as conversion of testosterone to 6-beta-hydroxytestosterone at 10 uM relative to control; type: ADME; details: probe testosterone
T2 sequence (P08684 whole entry): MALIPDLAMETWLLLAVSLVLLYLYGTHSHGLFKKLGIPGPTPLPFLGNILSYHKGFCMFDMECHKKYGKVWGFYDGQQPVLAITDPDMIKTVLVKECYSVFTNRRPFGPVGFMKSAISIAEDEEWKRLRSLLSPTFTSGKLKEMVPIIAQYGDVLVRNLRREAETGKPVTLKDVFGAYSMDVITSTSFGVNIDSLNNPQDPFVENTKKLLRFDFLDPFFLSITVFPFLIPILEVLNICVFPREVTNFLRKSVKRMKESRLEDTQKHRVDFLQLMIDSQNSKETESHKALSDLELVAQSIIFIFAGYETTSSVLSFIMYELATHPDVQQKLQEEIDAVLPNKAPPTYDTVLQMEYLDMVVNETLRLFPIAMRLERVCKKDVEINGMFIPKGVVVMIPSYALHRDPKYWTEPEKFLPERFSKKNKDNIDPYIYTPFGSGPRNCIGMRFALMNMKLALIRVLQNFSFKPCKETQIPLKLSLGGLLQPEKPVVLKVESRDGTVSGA
How it was run: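 Rate of CYP3A4 conversion of testosterone (250 μM) to 6-β-hydroxytestosterone measured before and after a 30 min incubation with compound at 10 μM (in DMSO). Difference expressed as % loss.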

[13] = Oral bioavailability in Sprague-Dawley rat at 30 mg/kg; type: ADME, organism-based; details: in vivo
[14] = Oral bioavailability in Sprague-Dawley rat at 20 mg/kg; type: ADME, organism-based; details: in vivo
CYP3A4 [15] = target: T2, CYP3A4; experiment: Reversible inhibition of CYP3A4 assessed as conversion of testosterone to 6-beta-hydroxytestosterone at 10 uM relative to control; type: ADME; details: probe testosterone
[16] = target: Voltage-gated inwardly rectifying potassium channel KCNH2 (Homo sapiens, UniProt Q12809); experiment: Inhibition of human ERG
Voltage-gated inwardly rectifying potassium channel KCNH2, sequence (Q12809 whole entry): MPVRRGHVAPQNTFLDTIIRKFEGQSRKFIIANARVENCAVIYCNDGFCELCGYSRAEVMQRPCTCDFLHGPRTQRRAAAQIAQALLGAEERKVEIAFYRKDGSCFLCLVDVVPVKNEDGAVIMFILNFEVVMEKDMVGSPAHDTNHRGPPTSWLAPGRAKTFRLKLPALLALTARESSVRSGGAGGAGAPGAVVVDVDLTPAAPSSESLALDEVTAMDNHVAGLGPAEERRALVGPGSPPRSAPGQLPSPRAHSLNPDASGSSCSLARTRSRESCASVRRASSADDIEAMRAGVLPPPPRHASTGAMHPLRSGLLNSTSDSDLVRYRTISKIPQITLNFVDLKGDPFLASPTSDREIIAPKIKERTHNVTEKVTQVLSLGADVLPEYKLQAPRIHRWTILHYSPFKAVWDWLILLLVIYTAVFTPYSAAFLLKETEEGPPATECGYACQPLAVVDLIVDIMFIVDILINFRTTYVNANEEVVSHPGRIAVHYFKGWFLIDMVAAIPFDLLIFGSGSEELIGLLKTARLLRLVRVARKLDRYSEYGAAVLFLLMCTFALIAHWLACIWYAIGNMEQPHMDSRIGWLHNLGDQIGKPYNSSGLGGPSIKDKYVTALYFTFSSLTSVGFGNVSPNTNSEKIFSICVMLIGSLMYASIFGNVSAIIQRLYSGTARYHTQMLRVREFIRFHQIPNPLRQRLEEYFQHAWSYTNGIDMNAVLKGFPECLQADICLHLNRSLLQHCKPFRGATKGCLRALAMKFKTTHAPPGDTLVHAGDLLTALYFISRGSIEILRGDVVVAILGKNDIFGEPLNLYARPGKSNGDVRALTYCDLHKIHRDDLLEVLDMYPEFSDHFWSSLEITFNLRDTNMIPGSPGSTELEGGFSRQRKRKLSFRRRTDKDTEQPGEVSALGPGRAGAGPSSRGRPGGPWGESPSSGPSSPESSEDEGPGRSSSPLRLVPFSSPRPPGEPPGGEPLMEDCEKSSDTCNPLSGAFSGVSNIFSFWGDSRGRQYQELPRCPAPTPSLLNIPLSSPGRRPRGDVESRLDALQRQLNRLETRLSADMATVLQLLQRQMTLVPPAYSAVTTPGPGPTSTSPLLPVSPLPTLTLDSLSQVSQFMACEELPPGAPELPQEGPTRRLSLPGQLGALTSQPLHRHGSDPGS

[17] = Volume of distribution at steady state in Sprague-Dawley rat at 20 mg/kg, po and 5 mg/kg, iv; details: in vivo, read-out: Vdss
Rattus norvegicus [18] = experiment: Antihypertensive activity in double transgenic rat model assessed as reduction of blood pressure at 10 mg/kg, po; type: functional
Liver microsomes [19] = experiment: Covalent binding in human liver microsomes assessed per mg of protein at 10 uM after 60 mins in presence of NADPH; type: ADME, Microsome; details: 1 h
How it was run: (§3)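 Test compound at 10 μM was incubated for 60 min (n = 3) with human liver microsomes at 1 mg protein/mL, with or without 1 mM NADPH. Covalent binding reported as pmole eq/mg at 1 h.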

[20] = Half life in Sprague-Dawley rat at 20 mg/kg, po and 5 mg/kg, iv; details: in vivo
Rattus norvegicus [21] = experiment: Antihypertensive activity in double transgenic rat model assessed as duration in reduction of blood pressure at 10 mg/kg, po; type: functional
Liver microsomes [22] = experiment: Covalent binding in human liver microsomes assessed per mg of protein at 10 uM after 60 mins in absence of NADPH; type: ADME, Microsome; details: 1 h; how it was run: as §3
Cytochrome P450 3A4 [23] = target: T3, Cytochrome P450 3A4 (Homo sapiens, UniProt P08684); experiment: Time dependent inhibition of CYP3A4 assessed as conversion of testosterone to 6-beta-hydroxytestosterone preincubated for 30 mins; type: ADME
T3 sequence (P08684 whole entry): as the sequence (P08684 whole entry) above
How it was run: (§4)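 Time-dependent CYP3A4 inhibition (testosterone to 6-β-hydroxytestosterone).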

Cytochrome P450 3A4 [24] = target: T3, Cytochrome P450 3A4; experiment: Reversible inhibition of CYP3A4 assessed as conversion of testosterone to 6-beta-hydroxytestosterone; type: ADME
[25] = Half life in Beagle dog at 3 mg/kg, po and 1 mg/kg, iv; type: ADME, organism-based, Canis lupus familiaris; details: in vivo
[26] = Volume of distribution at steady state in cynomolgus monkey at 3 mg/kg, po and 1 mg/kg, iv; type: ADME, organism-based, Macaca fascicularis; details: in vivo, read-out: Vdss
[27] = Oral bioavailability in Beagle dog at 3 mg/kg; type: ADME, organism-based, Canis lupus familiaris; details: in vivo
[28] = AUC in cynomolgus monkey at 3 mg/kg, po; type: ADME, organism-based, Macaca fascicularis; set-up: dose 3 mg/kg, route oral; details: plasma
[29] = Clearance in cynomolgus monkey at 3 mg/kg, po and 1 mg/kg, iv; type: ADME, organism-based, Macaca fascicularis; details: in vivo
[30] = Volume of distribution at steady state in Beagle dog at 3 mg/kg, po and 1 mg/kg, iv; type: ADME, organism-based, Canis lupus familiaris; details: in vivo, read-out: Vdss
[31] = AUC in Sprague-Dawley rat at 20 mg/kg, po; type: ADME, organism-based; set-up: dose 20 mg/kg, route oral; details: plasma
[32] = Clearance in Sprague-Dawley rat at 20 mg/kg, po and 5 mg/kg, iv; details: in vivo
[33] = Oral bioavailability in cynomolgus monkey at 3 mg/kg; type: ADME, organism-based, Macaca fascicularis; details: in vivo
[34] = Clearance in Beagle dog at 3 mg/kg, po and 1 mg/kg, iv; type: ADME, organism-based, Canis lupus familiaris; details: in vivo
Cytochrome P450 3A4 [35] = target: T3, Cytochrome P450 3A4; experiment: Time dependent inhibition of CYP3A4 assessed as conversion of testosterone to 6-beta-hydroxytestosterone; type: ADME; how it was run: as §4
[36] = AUC in Beagle dog at 3 mg/kg, po; type: ADME, organism-based, Canis lupus familiaris; set-up: dose 3 mg/kg, route oral; details: plasma
[37] = Half life in cynomolgus monkey at 3 mg/kg, po and 1 mg/kg, iv; type: ADME, organism-based, Macaca fascicularis; details: in vivo
[38] = Solubility of the compound in water; type: physicochemical; details: buffer

For `COCCCn1cc(CN(C(=O)[C@H]2CNCC[C@@H]2c2ccn(C)c(=O)c2)C2CC2)c2ccccc21`, the Activity (Rattus norvegicus [1]) was 23%, the concentration at 0.5 h [2] was 12.7 µM and the pIC50 [3] was < 4.52. The pIC50 [4] was < 4.52, the Activity (Canis familiaris [5]) was 12% and the concentration at 1.5 h [6] was 25 µM. It also gave an Activity (Rattus norvegicus [7]) of 30%, an Activity (Canis familiaris [8]) of 14% and a pIC50 (Renin [9]) of 8.64. For the same compound, the pIC50 (Renin [10]) was 8.28, the Activity (Canis familiaris [11]) was 6% and the inhibition at 10 µM (CYP3A4 [12]) was 45%. For the same compound, the bioavailability [13] was 8%.

With `COCCCc1cc(Cl)c(Cl)c(CN(C(=O)[C@H]2CNCC[C@@H]2c2ccn(C)c(=O)c2)C2CC2)c1` the Activity (Rattus norvegicus [1]) was 35%, the concentration at 0.5 h [2] was 7.4 µM and the Activity (Canis familiaris [5]) was 33%. The concentration at 1.5 h [6] was 15 µM, the bioavailability [14] was 24% and the Activity (Rattus norvegicus [7]) was 54%. For the same compound, the Activity (Canis familiaris [8]) was 50%, the pIC50 (Renin [9]) was 9.52 and the activity % at 10 µM (CYP3A4 [15]) was 53%. The pIC50 (Renin [10]) was 8.89, the Activity (Canis familiaris [11]) was 10% and the inhibition at 10 µM (CYP3A4 [12]) was 16%. For the same compound, the pKi [16] was 5.32.

Compound `COCCCc1cc(CN(C(=O)[C@H]2CNCC[C@@H]2c2ccn(C)c(=O)c2)C2CC2)cc(Br)c1C` has a Vd [17] of 17 L/kg, an Activity (Rattus norvegicus [18]) of 35 mmHg and an Activity (Rattus norvegicus [1]) of 16%. For the same compound, the concentration at 0.5 h [2] was 7.9 µM, the Activity (Liver microsomes [19]) was 34.5 pmolequiv and the Activity (Canis familiaris [5]) was 4%. It also gave a half-life [20] of 5.2 h, a Time (Rattus norvegicus [21]) of 24 h and an Activity (Liver microsomes [22]) of 8.3 pmolequiv. It also gave a pIC50 (Cytochrome P450 3A4 [23]) of 4.80, a concentration at 1.5 h [6] of 9.3 µM and a pIC50 (Cytochrome P450 3A4 [24]) of 5.19. For the same compound, the bioavailability [14] was 30%, the half-life [25] was 13.7 h and the Vd [26] was 4.8 L/kg. It also gave an Activity (Rattus norvegicus [7]) of 14%, an Activity (Canis familiaris [8]) of 5% and a pIC50 (Renin [9]) of 9.00. The bioavailability [27] was 36%, the AUC [28] was 0.9 µM·h and the clearance [29] was 14 mL/min/kg. For the same compound, the Vd [30] was 4.5 L/kg, the AUC [31] was 4.2 µM·h and the activity % at 10 µM (CYP3A4 [15]) was 22%. It also gave a clearance [32] of 67 mL/min/kg, a pIC50 (Renin [10]) of 8.62 and an Activity (Canis familiaris [11]) of 0%. The bioavailability [33] was 14%, the inhibition at 10 µM (CYP3A4 [12]) was 0% and the clearance [34] was 16 mL/min/kg. The pIC50 (Cytochrome P450 3A4 [35]) was 4.70, the AUC [36] was 2.1 µM·h and the half-life [37] was 7.8 h. For the same compound, the pKi [16] was 4.74.

With `COCCCc1cc(CN(C(=O)[C@H]2CNCC[C@@H]2c2ccn(C)c(=O)c2)C2CC2)cc(Br)c1C.Cl` the solubility [38] was “soluble”.
